Columns and labels:
[1] = Toxicity in human CD4+ T-cells assessed as elevation of supernatant cytokine concentrations of IL-2 incubated for 24 hrs by bead-based immunoassay; details: cd4+ t cell
Outline: (§1)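 Purified CD4+ T-cells from healthy donors treated 24 h with 1 μm drug, 1 μm JQ1, or the combination. IL-2, IL-5, IL-6, IL-13, TNFα and IFN-γ in supernatants measured by flow-cytometry bead-based Th1/Th2 immunoassay. Run in duplicate.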

[2] = Toxicity in human CD4+ T-cells assessed as elevation of supernatant cytokine concentrations of IFNgamma incubated for 24 hrs by bead-based immunoassay; details: cd4+ t cell; outline: as §1
U1 = experiment: Induction of apoptosis in human U1 cells at 1 uM incubated for 48 hrs by propidium iodide/annexin-V staining based flow cytometry (reference value: 3.16%); format: functional
ACH-2 cell line = experiment: Induction of apoptosis in human ACH-2 cells assessed as cleaved-PARP level at 1 uM incubated for 24 hrs by flow cytometry (reference value: 1.64%); format: functional
Outline: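 Cells fixed, permeabilized, stained on ice with anti-cleaved PARP (Asp-214) mAb; % cleaved-PARP cells by flow cytometry. Means ± S.D. of three independent experiments.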

CCCCCCCCCCc1ccc2c(c1)N(C)[C@@H](C(C)C)C(=O)N[C@H](CO)C2
Activity [1]: Toxic | Activity [2]: Toxic | Activity (U1): 28.4% | Activity (ACH-2 cell line): 21.5%

— ChEMBL document CHEMBL5674882, “Benzolactam-related compounds promote apoptosis of HIV-infected human cells via protein kinase C-induced HIV latency reversal” (J Biol Chem, 2019)
